According to ChEMBL document CHEMBL5696442, “Discovery of type II inhibitors of TGFβ-activated kinase 1 (TAK1) and mitogen-activated protein kinase kinase kinase kinase 2 (MAP4K2)” (J Med Chem, 2015):
Calls of active or inactive are those of the source. The calls are words filed in the database; no cut-off is given here.

Key:
[1] = molecular target: Serine/threonine-protein kinase 25 (Homo sapiens) (UniProt O00506); experiment: Inhibition of YSK1 ACT labeling site in human A-375 cells at 0.05 uM by KiNativ Profiling analysis relative to control; format: cell-based
[2] = molecular target: RAC-alpha serine/threonine-protein kinase (Homo sapiens) (UniProt P31749); experiment: Inhibition of AKT1 ATP Loop labeling site in human A-375 cells at 0.5 uM by KiNativ Profiling analysis relative to control; format: cell-based
How it was run: (§1)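 Live A375 melanoma cells were treated with compound at 5 or 0.5 μM, then lysed. The lysates were labeled with a lysine-reactive ATP or ADP-biotin probe. Kinase protection from probe labeling was measured by KiNativ.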

[3] = molecular target: Casein kinase II subunit alpha (Homo sapiens) (UniProt P68400); experiment: Inhibition of CK2a1 Protein Kinase Domain in human A-375 cells at 0.05 uM by KiNativ Profiling analysis relative to control; format: cell-based
[4] = tested on: BaF3; experiment: Antiproliferative activity against parental mouse BaF3 cells harbouring Bcr/Abl assessed reduction in cell viability measured after 48 hrs by Celltiter-glo assay; format: functional, cell-based; details: BaF3, 48 h
How it was run: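 Cells were grown with serial dilutions of compound for 48 h, and viability was read by CellTiter-Glo. IC50 was derived from the dose–response curve. Parental Ba/F3 cells were grown in the presence of interleukin 3. The BCR-ABL line is BCR-ABL-dependent Ba/F3.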

[5] = molecular target: Serine/threonine-protein kinase B-raf (Homo sapiens, UniProt P15056); experiment: Inhibition of BRAF Lys2 labeling site in human A-375 cells at 5 uM by KiNativ Profiling analysis relative to control; format: cell-based; how it was run: as §1
[6] = molecular target: T1, Serine/threonine-protein kinase 3 (Homo sapiens) (UniProt Q13188); experiment: Inhibition of MST2 Lys2 labeling site harbouring DIKAGNILLNTEGHAK in human A-375 cells at 5 uM by KiNativ Profiling analysis relative to control; format: cell-based
T1 sequence (whole entry): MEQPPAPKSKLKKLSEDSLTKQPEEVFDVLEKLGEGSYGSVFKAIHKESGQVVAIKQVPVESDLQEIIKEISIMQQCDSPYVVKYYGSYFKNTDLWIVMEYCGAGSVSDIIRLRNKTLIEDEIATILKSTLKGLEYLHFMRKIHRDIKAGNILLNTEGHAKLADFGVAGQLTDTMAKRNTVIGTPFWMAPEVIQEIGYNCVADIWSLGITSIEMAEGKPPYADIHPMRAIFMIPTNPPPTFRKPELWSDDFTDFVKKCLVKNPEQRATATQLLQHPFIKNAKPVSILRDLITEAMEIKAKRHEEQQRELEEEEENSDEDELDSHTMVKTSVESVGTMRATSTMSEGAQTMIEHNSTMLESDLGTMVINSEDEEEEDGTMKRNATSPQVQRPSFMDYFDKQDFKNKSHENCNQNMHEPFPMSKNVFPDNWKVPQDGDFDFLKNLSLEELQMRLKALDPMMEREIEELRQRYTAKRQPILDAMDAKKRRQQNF

[7] = molecular target: Cyclin-dependent kinase 11B (Homo sapiens) (UniProt P21127); experiment: Inhibition of CDK11 Lys2 labeling site in human A-375 cells at 0.05 uM by KiNativ Profiling analysis relative to control; format: cell-based
[8] = molecular target: T2, Mitogen-activated protein kinase 12 (Homo sapiens) (UniProt P53778); experiment: Inhibition of p38 gamma Lys2 labeling site in human A-375 cells at 0.05 uM by KiNativ Profiling analysis relative to control; format: cell-based
T2 sequence (whole entry): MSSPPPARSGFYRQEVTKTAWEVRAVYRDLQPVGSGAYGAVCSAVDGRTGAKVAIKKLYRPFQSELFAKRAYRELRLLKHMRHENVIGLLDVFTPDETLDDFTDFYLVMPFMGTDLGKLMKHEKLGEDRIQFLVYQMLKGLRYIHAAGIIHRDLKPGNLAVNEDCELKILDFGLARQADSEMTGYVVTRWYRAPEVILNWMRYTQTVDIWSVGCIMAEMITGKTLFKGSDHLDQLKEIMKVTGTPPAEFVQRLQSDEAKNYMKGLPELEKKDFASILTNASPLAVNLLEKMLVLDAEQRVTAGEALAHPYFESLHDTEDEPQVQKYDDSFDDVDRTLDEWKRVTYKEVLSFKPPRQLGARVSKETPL

[9] = molecular target: T3, Dual specificity mitogen-activated protein kinase kinase 5 (Homo sapiens) (UniProt Q13163); experiment: Inhibition of MAP2K5 Lys2 labeling site in human A-375 cells at 0.5 uM by KiNativ Profiling analysis relative to control; format: cell-based
T3 sequence (whole entry): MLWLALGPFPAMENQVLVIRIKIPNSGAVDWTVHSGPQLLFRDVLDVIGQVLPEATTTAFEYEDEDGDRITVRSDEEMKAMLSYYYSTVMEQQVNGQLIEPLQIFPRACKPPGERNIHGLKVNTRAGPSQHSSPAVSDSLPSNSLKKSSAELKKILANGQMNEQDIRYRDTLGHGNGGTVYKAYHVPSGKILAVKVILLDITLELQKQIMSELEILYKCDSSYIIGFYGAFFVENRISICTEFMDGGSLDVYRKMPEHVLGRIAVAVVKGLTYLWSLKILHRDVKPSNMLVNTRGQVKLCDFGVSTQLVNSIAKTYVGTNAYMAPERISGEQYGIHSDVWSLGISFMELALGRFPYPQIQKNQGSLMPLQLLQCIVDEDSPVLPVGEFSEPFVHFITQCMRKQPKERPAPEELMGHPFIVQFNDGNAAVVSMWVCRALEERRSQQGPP

[10] = tested on: L929; experiment: Inhibition of TNF alpha induced IKKalpha/beta phosphorylation level in mouse L929 cells at 100 nM preincubated for 30 mins followed by TNF alpha stimulation and measured after 5 mins by Western blot analysis; format: functional, cell-based
How it was run: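 Mouse L929 cells were pretreated with compound at 100 nM for 30 min, then stimulated with TNFα for 5 min. Lysates were Western blotted for phospho-IKKα/β, with tubulin as loading control.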

Sequence of Cyclin-dependent kinase 11B (Homo sapiens) (P21127 whole entry): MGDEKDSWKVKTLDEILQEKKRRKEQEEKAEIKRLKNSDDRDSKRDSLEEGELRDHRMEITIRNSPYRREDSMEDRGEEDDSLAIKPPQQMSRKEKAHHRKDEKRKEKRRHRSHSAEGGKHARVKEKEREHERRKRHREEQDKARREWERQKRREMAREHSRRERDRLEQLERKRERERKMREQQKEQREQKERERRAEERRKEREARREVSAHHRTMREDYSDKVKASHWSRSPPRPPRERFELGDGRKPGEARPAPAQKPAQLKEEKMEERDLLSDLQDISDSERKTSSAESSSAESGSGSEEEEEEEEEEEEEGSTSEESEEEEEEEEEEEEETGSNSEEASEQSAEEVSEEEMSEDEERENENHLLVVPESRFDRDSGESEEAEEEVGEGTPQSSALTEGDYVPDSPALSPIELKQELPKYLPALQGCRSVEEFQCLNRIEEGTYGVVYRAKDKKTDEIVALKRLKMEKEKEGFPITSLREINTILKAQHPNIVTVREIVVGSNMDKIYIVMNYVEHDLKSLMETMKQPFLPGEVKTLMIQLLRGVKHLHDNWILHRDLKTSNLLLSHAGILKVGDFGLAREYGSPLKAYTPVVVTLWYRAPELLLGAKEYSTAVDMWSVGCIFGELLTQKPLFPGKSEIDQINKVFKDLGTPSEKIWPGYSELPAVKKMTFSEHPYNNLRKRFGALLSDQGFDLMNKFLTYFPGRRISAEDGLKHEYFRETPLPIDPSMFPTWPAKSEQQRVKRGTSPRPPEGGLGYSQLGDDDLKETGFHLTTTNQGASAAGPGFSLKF
Sequence of Serine/threonine-protein kinase B-raf (P15056 whole entry): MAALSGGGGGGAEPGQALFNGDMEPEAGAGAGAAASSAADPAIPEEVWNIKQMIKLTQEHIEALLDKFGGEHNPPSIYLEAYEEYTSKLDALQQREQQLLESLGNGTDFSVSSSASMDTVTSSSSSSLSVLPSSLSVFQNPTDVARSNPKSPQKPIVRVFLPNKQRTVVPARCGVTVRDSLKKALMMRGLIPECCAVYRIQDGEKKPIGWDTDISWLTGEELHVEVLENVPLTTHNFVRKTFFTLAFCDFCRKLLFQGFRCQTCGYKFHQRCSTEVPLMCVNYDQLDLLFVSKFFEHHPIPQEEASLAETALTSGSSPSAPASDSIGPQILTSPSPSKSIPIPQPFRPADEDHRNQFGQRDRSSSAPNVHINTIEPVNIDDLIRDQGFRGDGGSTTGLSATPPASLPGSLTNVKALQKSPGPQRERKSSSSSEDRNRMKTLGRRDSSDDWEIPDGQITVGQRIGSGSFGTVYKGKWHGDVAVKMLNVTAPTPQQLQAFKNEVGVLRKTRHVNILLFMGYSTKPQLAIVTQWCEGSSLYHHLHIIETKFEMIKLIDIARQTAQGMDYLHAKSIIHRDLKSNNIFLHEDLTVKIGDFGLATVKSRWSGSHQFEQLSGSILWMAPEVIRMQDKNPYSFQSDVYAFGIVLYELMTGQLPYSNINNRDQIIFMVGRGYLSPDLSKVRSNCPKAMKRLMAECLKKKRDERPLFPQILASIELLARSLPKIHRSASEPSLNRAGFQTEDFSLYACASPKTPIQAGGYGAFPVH
Sequence of Serine/threonine-protein kinase 25 (Homo sapiens) (O00506 whole entry, looked up): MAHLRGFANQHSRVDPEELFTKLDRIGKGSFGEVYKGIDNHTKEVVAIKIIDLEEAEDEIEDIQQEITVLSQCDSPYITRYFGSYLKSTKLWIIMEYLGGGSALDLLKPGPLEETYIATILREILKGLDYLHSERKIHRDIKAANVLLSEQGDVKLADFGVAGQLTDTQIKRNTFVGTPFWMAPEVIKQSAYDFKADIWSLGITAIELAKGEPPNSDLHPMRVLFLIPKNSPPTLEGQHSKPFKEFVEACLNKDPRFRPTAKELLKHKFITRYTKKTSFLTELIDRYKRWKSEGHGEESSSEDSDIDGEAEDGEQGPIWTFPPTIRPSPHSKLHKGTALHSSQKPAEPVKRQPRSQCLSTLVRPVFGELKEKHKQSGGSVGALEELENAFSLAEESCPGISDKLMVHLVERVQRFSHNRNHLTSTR
Sequence of RAC-alpha serine/threonine-protein kinase (Homo sapiens) (P31749 whole entry): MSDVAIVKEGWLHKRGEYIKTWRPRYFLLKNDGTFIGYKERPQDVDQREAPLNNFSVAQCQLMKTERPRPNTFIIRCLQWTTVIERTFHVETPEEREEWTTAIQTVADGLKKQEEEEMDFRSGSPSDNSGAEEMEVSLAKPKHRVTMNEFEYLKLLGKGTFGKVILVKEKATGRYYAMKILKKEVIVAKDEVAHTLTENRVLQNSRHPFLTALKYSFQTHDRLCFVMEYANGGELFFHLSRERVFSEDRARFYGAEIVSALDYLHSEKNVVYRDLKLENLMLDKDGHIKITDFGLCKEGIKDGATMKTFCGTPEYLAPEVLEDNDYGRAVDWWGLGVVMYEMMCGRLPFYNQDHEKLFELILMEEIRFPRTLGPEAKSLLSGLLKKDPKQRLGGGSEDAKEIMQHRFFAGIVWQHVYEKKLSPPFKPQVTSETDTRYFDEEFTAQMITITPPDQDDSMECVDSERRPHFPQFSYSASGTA
Sequence of Casein kinase II subunit alpha (Homo sapiens) (P68400 whole entry, looked up, the tested form may be a part): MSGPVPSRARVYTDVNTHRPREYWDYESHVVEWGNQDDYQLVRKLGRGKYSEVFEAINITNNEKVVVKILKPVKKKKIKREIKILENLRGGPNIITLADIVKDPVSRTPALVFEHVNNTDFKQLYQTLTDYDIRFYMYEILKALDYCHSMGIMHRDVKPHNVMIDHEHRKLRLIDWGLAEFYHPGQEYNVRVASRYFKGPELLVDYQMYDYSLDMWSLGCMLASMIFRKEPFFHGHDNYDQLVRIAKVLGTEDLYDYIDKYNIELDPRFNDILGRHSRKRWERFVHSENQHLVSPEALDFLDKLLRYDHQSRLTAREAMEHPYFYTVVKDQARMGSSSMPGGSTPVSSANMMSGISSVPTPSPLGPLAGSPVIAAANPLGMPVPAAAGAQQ

Work on CCN1CCN(Cc2ccc(NC(=O)c3ccc(C)c(Oc4ccnc5[nH]ccc45)c3)cc2C(F)(F)F)CC1 yielded an inhibition [1] of 22.4%, an inhibition [2] of -1% and an inhibition [3] of -4.1%. The IC50 [4] was 18 nM, the inhibition [5] was 66.8% and the inhibition [6] was 3.5%. For the same molecule, the inhibition [7] was 32.1%, the inhibition [8] was 64.9% and the inhibition [9] was 16.2%.

CNc1cc(Oc2cc(C(=O)Nc3cc(-n4cnc(C)c4)cc(C(F)(F)F)c3)ccc2C)ncn1 was tested, and the inhibition [10] was “inactive”.

With CNc1cc(Oc2cc(C(=O)Nc3cc(N4CCN(C)CC4)cc(C(F)(F)F)c3)ccc2C)ncn1 the inhibition [10] was “inactive”.

With CCN1CCN(Cc2ccc(NC(=O)c3ccc(C)c(/C=C/c4cnc5[nH]ccc5c4OC)c3)cc2C(F)(F)F)CC1 the inhibition [1] was 13.5%, the inhibition [2] was 15% and the inhibition [3] was 11.4%. It also gave an IC50 [4] of 10 nM, an inhibition [5] of 61.5% and an inhibition [6] of 14.1%. The inhibition [7] was -9.4%, the inhibition [8] was 24.3% and the inhibition [9] was 26.1%.
